Sampled rows, rich in hits. Any-hit rate of the full collection: about 1.7%.
MEX-5 binding – MEX-5 zinc finger RNA-binding disruptors – biochemical, C. elegans, fluorescence polarization, MLPCN library, primary screen; activity score (negative = inhibition of binding), % at 10 µM; AID 1832, 2009; MEX-5/FITC-TCR2 RNA binding; hits give low values; Zinc finger protein mex-5 (Caenorhabditis elegans), Q9XUB2; 300,000 tested, 0.38% active;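 active = inhibition past about -25% in most replicates, and total fluorescence under double the plate's negative control median, limit read from the data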;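 note: 0% = DMSO and -100% = 5 µM competing unlabeled TCR2 RNA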
Target sequence (Q9XUB2 whole entry, looked up): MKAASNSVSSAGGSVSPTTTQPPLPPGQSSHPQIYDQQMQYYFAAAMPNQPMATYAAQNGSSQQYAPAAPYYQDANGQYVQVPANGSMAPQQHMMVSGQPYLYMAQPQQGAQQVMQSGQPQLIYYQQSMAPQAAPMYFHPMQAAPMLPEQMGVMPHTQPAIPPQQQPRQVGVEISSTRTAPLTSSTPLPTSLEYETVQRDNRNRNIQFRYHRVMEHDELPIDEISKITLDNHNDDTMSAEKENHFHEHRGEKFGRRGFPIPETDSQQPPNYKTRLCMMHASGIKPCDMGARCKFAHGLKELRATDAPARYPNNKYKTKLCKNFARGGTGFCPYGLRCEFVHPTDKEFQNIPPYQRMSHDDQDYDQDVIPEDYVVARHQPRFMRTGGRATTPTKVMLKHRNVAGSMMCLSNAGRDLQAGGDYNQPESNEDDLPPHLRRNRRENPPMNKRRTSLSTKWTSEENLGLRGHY
ZTA DNA inh – ZTA (EBV) inhibition in EBNA-1 counter-screen; P03206; ZTA-DNA binding, fluorescence polarization; inhibition, % at 11 µM; 320,000 tested, 0.15% active; in the data active = inhibition above about 33%
EBV gp42 block – Epstein-Barr virus gp42 inhibitors, primary screen, biochemical, uHTS, fluorescence polarization; 220,000 tested, 0.42% active; Glycoprotein 42 (Epstein-Barr virus (strain AG876)), Q1HVG2; Fluorescence polarization binding assay, mP read-out; AID 1085, 2008; inhibition, % (tested at 21.74 µM); in the data active = inhibition above about 50%
Target sequence (Q1HVG2 whole entry, looked up): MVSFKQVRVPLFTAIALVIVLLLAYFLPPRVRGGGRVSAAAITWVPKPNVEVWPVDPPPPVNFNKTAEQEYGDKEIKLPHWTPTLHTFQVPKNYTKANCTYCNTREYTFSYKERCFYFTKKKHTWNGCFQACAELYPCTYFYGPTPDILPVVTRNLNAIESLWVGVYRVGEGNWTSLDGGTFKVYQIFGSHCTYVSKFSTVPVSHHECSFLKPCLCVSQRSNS
HCV core dimer – inhibitors of HCV core protein dimerization, primary screen, biochemical, TR-FRET, high-throughput. inhibition, % at 5 µM. TR-FRET GST/Flag-core106 dimerization, 1536-well. 300,000 tested, 0.33% active. AID 1899, 2009;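 active = inhibition above the mean of all tested compounds plus 3 SD, set per screening campaign, cut at about 45% in these data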
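System: GST/Flag-tagged HCV core106 proteins. Incubation: compound-protein-antibody incubation 4 h at 22.5 °C. Technique: HTRF with 340 nm excitation, 617/671 nm emission. Medium: KF-containing HEPES buffer, pH 7.45, DTT, CHAPS, BSA. Read-out: inhibition (%) from 671 over 617 nm ratio. Also added: Eu(K)-anti-GST 90 ng/mL plus XL665-anti-Flag 1 µg/mL.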
NS3 helicase inh – inhibitors of HCV NS3 helicase, primary screen, biochemical, Cy5 molecular beacon fluorescence. NS3 helicase DNA unwinding. Hepatitis C virus NS3 helicase. inhibition, % at 10.9 µM. AID 1800, 2009. 290,000 tested, 0.56% active;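 active = inhibition above the mean of all tested compounds plus 3 SD, set per campaign, cut at about 35% in these data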;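 note: 0% = DMSO wells and 100% = thioflavine S control wells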
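Compound dosing – single dose, 10.9 µM nominal final, DMSO 0.8% final · System – NS3 helicase fragment of HCV · Buffer or medium – MOPS pH 6.5, MgCl2, DTT, Tween20, BSA · Signal – Cy5 beacon fluorescence read at start and 1 h · Also added – annealed dual-labelled DNA beacon duplex, ATP-started · Schedule – 1 h at 25 °C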
EBNA-1 inhibitor – EBNA-1 DNA-binding inhibitors, primary screen, biochemical, fluorescence polarization. inhibition, % at 14.8 µM. 300,000 tested, 0.34% active; in the data active = inhibition above about 28%
* marks the source's active call; other numbers are inactive results; x = no result shown; + = active, no number.

SMILES	MEX-5 binding	ZTA DNA inh	EBV gp42 block	HCV core dimer	NS3 helicase inh	EBNA-1 inhibitor
Nn1c(Cc2ccccc2F)nnc1SCC(=O)N1CC(=O)Nc2ccccc21	0.0	-11.2	60.0*	-7.1	-4.1	-7.4
COCCCN1C(=O)N(c2ccccc2)C(=O)C1CC(=O)Nc1ccc(F)cc1 (stereo unspecified)	0.9	6.5	x	0.7	4.2	1.8
Cc1cccc(S(=O)(=O)C(C#N)c2nc3ccccc3nc2N2CCOCC2)c1 (stereo unspecified)	-72.0*	-8.7	-5.7	1.2	0.6	1.7
CCc1cccc(OCC2Cn3c(nc4c3c(=O)[nH]c(=O)n4C)O2)c1 (stereo unspecified)	2.1	-10.3	x	0.8	2.8	2.9
COc1cccc(N=Nc2c(=O)[nH]n3c(=O)c4c([nH]c23)CCC4)c1	-3.6	-1.0	-0.4	-14.2	15.3	-3.9
COC(=O)C(Nc1nccs1)(OC)C(F)(F)F (stereo unspecified)	-19.8	-11.4	59.6*	-0.3	-0.3	8.0
CCC(C)n1c(=N)c(C#N)cc2c(=O)n3cc(C)ccc3nc21 (stereo unspecified)	-33.9*	5.7	-10.2	2.6	2.3	1.4
O=S(=O)(c1ccc(Oc2ncnc3scc(-c4ccccc4)c23)cc1)N1CCOCC1	-1.8	14.0	-20.8	50.4*	-2.0	1.8
O=C(CSc1ccsc1[N+](=O)[O-])NCCc1ccc(Cl)cc1	-3.0	1.7	12.8	10.6	-5.8	-11.5
CCN(CC)c1ccc(N=Cc2cc(Br)ccc2O)cc1	-1.7	184.4*	23.2	3.1	27.4	126.0*
O=C(Nc1nc2cc3c(cc2s1)OCCO3)c1ccncc1	x	2.1	-5.6	4.2	9.5	5.0
COc1ccc(C(=O)[C@H]2[C@H]3C(=O)N(c4ccccc4)C(=O)[C@H]3C3C=CC=NN32)cc1 (stereo partly specified)	0.3	-5.7	-19.8	24.2	9.7	-1.9
COc1ccc(/C=c2\s/c(=C(/C#N)C(=O)NCc3ccco3)n(-c3ccccc3)c2=O)cc1	-10.8	4.1	-72.6	58.3*	7.9	13.5
C=CCn1c(SCC(=O)c2ccc(CNC(C)=O)o2)nc2scc(C3CC3)c2c1=O	3.0	6.1	1.4	48.4*	23.8	7.3
Cc1oc2cc(OC(C)C(=O)O)ccc2c(=O)c1Oc1ccccc1 (stereo unspecified)	-0.1	-24.6	1.2	0.3	-2.8	-2.6
CCN1C/C(=C/c2sccc2C)c2nc3ccccc3c(C(=O)O)c2C1	-8.7	4.3	-5.1	-3.0	-44.6	1.8
CN=C1S/C(=C\c2ccc(N3CCCC3)c(F)c2)C(=O)N1C	-59.1*	-4.6	-23.2	-14.7	14.0	9.8
CC(=O)c1ccc(NC(=O)CSc2ccsc2[N+](=O)[O-])cc1	-4.4	x	51.1*	x	3.1	x
Cc1cc(C=C2C(=O)c3ccccc3C2=O)c(C)n1-c1ccccc1	-7.6	11.0	56.6*	9.5	15.1	9.8
S=C(Nc1ccc2nc(-c3ccccn3)c(-c3ccccn3)nc2c1)N1CCCCC1	x	x	54.6*	x	-6.1	x
CCCCn1c(=O)[nH]c2nc3cc(NC(C)=O)ccc3nc2c1=O	-11.9	0.1	78.5*	-0.3	24.6	-0.1
CCS(=O)(=O)C1=NN2C(=N)/C(=C\c3ccc(OC(=O)c4ccco4)c(Br)c3)C(=O)N=C2S1	-3.8	-0.9	x	6.3	-9.1	1.2
CCn1c(SCc2ccc(C(=O)Nc3nccs3)cc2)nnc1-c1ccc(N)cc1	2.3	3.4	53.3*	8.1	-1.1	0.3
CCOC(=O)c1cc2c(ccn2C)n1CC(=O)N(Cc1ccccc1)c1ccc(F)cc1	-0.5	-16.4	-0.3	5.5	13.2	8.8
Cc1cccc(NC(=S)N=Nc2c(O)n(CN3CCOCC3)c3ccccc23)c1C	0.5	8.6	-20.9	-6.1	-9.9	9.7
SMILES	MEX-5 binding	ZTA DNA inh	EBV gp42 block	HCV core dimer	NS3 helicase inh	EBNA-1 inhibitor
O=C(Nc1nc(-c2ccccn2)cs1)c1cc2ccccc2o1	-0.5	7.6	-7.5	4.3	3.1	-4.7
O=C1/C(=N\S(=O)(=O)c2cccs2)C([n+]2ccc(CCCc3ccccc3)cc2)=C([O-])c2ccccc21	-40.1*	8.3	35.0	2.1	-13.4	-9.9
Nc1c(C(=O)Nc2ccccc2)sc2nc(-c3cccnc3)ccc12	-13.0	5.0	20.5	-4.1	14.5	-10.7
CCOC(=O)Cc1csc(NC(=O)c2csc(C)c2)n1	1.0	9.2	0.5	-0.3	3.5	4.9
N#C/C(=C\c1cc(Cl)c(OCc2ccc(Cl)cc2)c(Cl)c1)C(N)=O	2.1	8.4	-13.8	6.5	11.1	-9.2
Cc1ccc(C(=O)CSc2ccc(-c3ccccc3)nn2)cc1	-0.4	-2.4	-11.5	13.8	-1.8	-11.5
O=C(O)c1cccc(-n2cccc2/C=C2/NC(=O)N(c3ccc(Cl)cc3)C2=O)c1	x	x	94.7*	x	27.9	x
CON(C)S(=O)(=O)NC(=O)C1=C(N2CCCC2)COC1=O	x	0.4	x	x	x	x
COc1ccc(-n2c(O)c(/C=N/NS(=O)(=O)c3cc(C)ccc3C)c3ccccc3c2=O)cc1OC	-30.5*	15.9	-18.8	13.8	3.6	9.7
COc1cccc(/C=C2\SC(=S)N(CCCC(=O)NC3=NCCS3)C2=O)c1	-33.9*	-6.9	x	9.8	-2.7	16.3
CCOC(=O)c1c(C)oc2c1cc(O)c1ccccc12	1.0	-5.7	-11.1	2.6	11.3	-10.5
O=C(CSc1nc2c([nH]c3ccccc32)c(=O)n1-c1cccc(Cl)c1)N1CCOCC1	2.7	10.2	-24.8	14.4	2.6	37.3*
O=C(CSc1nc2ncccc2[nH]1)Nc1ccc2c(c1)OCO2	0.3	0.9	72.7*	2.2	-1.8	4.8
COc1cc(OC)cc(C(=O)N2CCN(c3ccc(N4CCOCC4)nn3)CC2)c1	1.5	-8.6	x	-3.7	x	-11.5
C/C=C/C=C/[C@H]1Cc2cc(O)cc(O)c2O1	-8.7	6.2	53.8*	28.9	x	1.4
O=C(O)c1ccc(N2C(=O)/C(=C/c3ccc(-c4ccc([N+](=O)[O-])cc4)o3)C=C2c2ccccc2)cc1	-0.9	9.5	81.8*	30.1	39.7*	12.6
CCC(/C=C1\Sc2ccc(OC)cc2N1CCO)=C\c1sc2ccc(OC)cc2[n+]1CCO	x	84.1*	-8.4	-264.7	4.6	44.5*
Cc1cc(NS(=O)(=O)c2ccc(Nc3nc(-c4sc(N)nc4C)cs3)cc2)no1	-29.0*	27.1	-8.0	-23.9	7.5	4.1
CN(C)c1ccc(N=Cc2cccn2C)cc1	-0.1	+	x	-62.7	35.5	+
COCCN(C(=O)COC(=O)c1cc2c(s1)CCC2)c1c(N)n(Cc2ccccc2)c(=O)[nH]c1=O	-10.5	12.5	x	68.6*	x	17.6

Screening data as filed in PubChem.
